Bioassay records deposited in PubChem BioAssay by The Scripps Research Institute Molecular Screening Center.
In the library only some 4.5% were active in any assay of this set; here they are far more common.
CHO parental Ca: counter-screen for OX1R antagonists: effect in parental CHO cells; parental CHO-K1, ATP-induced calcium, Fluo-8 fluorescence; inhibition, % at 5.6 µM; actives 0.63% (n = 330,000);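 active = inhibition above that plate's mean sample inhibition plus 3 SD, cut at about 26% in these data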;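 also: 0% = ATP-challenged DMSO wells and 100% = DMSO wells without ATP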
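Test system: untransfected parental CHO cell line; also added: ATP stimulus; dosing: 5.6 µM, single dose; signal: calcium-sensitive Fluo-8 fluorescence; measure: percent inhibition of ATP-evoked calcium rise, normalized to controls; benchmarks: low control ATP plus DMSO, high control DMSO only; replication: one well per compound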
GPR7 antagonist: human neuropeptides B/W receptor 1 antagonism; P48145; GPR7-expressing cells, fluorescence antagonist assay; inhibition, % at 4.4 µM; actives 1.1% (n = 290,000); in the data active = inhibition above about 16%, passing the limit was not always enough;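 also: cells stimulated with the agonist NPW; 0% = agonist with vehicle and 100% = vehicle without agonist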
Target sequence (P48145 whole entry, looked up): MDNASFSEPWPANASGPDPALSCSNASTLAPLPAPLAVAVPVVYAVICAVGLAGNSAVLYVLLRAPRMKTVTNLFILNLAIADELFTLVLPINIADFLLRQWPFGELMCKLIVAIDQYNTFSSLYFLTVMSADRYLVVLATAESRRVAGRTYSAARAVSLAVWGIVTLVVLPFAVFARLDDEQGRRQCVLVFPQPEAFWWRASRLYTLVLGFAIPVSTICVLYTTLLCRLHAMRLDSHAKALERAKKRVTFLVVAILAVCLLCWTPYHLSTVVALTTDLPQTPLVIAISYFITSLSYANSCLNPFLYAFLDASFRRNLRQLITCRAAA
TAAR1 antag: antagonists of human TAAR1; actives 1.5% (n = 360,000); Q96RJ0; CHO RD-HGA16 TAAR1, Fluo-8 calcium fluorescence, antagonist; inhibition, % at 3 µM;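 active = inhibition above a per-plate cutoff, the mean inhibition of test compounds on that plate plus 3 SD, cut at about 49% in these data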;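 also: 0% = DMSO plus EC80 beta-PEA response and 100% = DMSO alone without agonist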
Target sequence (Q96RJ0 whole entry, looked up): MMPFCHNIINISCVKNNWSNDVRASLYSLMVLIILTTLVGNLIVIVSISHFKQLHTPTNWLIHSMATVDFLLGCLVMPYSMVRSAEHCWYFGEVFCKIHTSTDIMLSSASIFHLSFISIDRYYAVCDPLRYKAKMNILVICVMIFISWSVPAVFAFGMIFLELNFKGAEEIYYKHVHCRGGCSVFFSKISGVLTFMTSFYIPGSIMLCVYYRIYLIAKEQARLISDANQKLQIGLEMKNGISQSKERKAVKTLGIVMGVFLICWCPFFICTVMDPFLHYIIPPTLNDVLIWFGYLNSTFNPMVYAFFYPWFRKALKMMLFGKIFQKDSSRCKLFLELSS
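Test system – hTAAR1-expressing CHO RD-HGA16 cells, Gα16-coupled · Also added – β-PEA at EC80 concentration, post-compound challenge · Compound – 3 µM, single point · Incubation – dye loading 75 min at 37 °C, then 30 min room temperature · Measured by – Fluo-8 intracellular calcium dye fluorescence, real-time kinetic reads · Benchmarks – vehicle and agonist controls · Replicates – singlicate, one well per test compound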
TAAR1 agonist: agonists of human TAAR1. CHO RD-HGA16 TAAR1, Fluo-8 calcium fluorescence; vehicle wells 0%, saturating PEA agonist 100%. activation, % at 3 µM. actives 0.99% (n = 360,000);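 active = activation above the mean activation of all test compounds in the run plus 3 SD, cut at about 38% in these data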
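Repeats: no replicates (n 1) | Material: CHO-derived RD-HGA16 cells with stable Gα16 and human TAAR1 | Technique: Kinetic Fluo-8 calcium fluorescence | Schedule: 17-24 h seeding, 75 min 37 °C dye, 30 min RT | Evaluation: % activation from peak over basal fluorescence ratio, DMSO-to-PEA scaled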
OX1R antag-1: human HCRTR1 antagonism; O43613; CHO/OX1R cells, Fluo-8 calcium fluorescence, orexin A; inhibition, % at 5 µM; actives 0.43% (n = 330,000);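 active = inhibition above its plate's threshold, mean inhibition of all tested compounds on the plate plus 3 SD, cut at about 37% in these data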;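 also: 0% = orexin A challenge wells and 100% = SB-334867-A antagonist wells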
OX1R antag-2: antagonists of human orexin 1 receptor (OX1R); OX1R-expressing cells, FRET antagonist read-out; O43613; inhibition, % at 6.6 µM; actives 1.8% (n = 330,000); AID 485270; in the data active = inhibition mostly above about 38%, no sharp cut-off; inactive = mostly below about 40%;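 also: 0% = agonist challenge alone and 100% = reference antagonist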
TAAR1 ag confirm: confirmation of human TAAR1 agonists; actives 82% (n = 2,400); activation, % at 3 µM; AID 651783; shares compounds with TAAR1 agonist; CHO RD-HGA16 TAAR1, Fluo-8 calcium fluorescence; scaled: DMSO 0%, maximal phenethylamine 100%;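 active = activation above a cutoff set at the run's mean compound activation plus 3 SD, cut at about 39% in these data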
Ga16 ag counter: counter-screen for TAAR1 agonists: nonselective agonists in parental cells | shares compounds with TAAR1 agonist | CHO-Ga16 parental, Fluo-8 calcium fluorescence; normalized to maximal ATP response, DMSO zero | activation, % at 3 µM | actives 50% (n = 2,400) | AID 651787;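 active = activation above the run cutoff, the mean activation over all tested wells plus 3 SD, cut at about 12% in these data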;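 also: 0% = DMSO wells and 100% = maximal ATP response on the peak over basal ratio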
TAAR1 desens: human TAAR1 agonist that also desensitizes the receptor; AID 651951; shares compounds with TAAR1 agonist; CHO RD-HGA16 hTAAR1, Fluo-8 calcium, beta-PEA response inhibition; inhibition, % at 3 µM; actives 46% (n = 2,400);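 active = inhibition above the run cutoff, the mean inhibition of all test compounds plus 3 SD, cut at about 49% in these data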;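 also: beta-PEA stimulus applied at its EC80; loss of beta-PEA calcium signal after compound pretreatment read as receptor desensitization; 0% = DMSO with beta-PEA at EC80 and 100% = DMSO alone without agonist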
Ga16 nonsel ant: nonselective Ga16 antagonist in TAAR1 agonist counter-screen; shares compounds with TAAR1 agonist; CHO-Ga16 ATP-induced calcium, Fluo-8 fluorescence; inhibition, % at 3 µM; actives 39% (n = 2,400);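 active = inhibition above the plate's mean compound inhibition plus 3 SD, computed per plate, cut at about 22% in these data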;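 also: 0% = EC80 ATP with DMSO and 100% = DMSO wells without ATP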
Starred values were filed as active, the others as inactive; x = not tested or not shown; ! = repeats disagree.

SMILES | CHO parental Ca | GPR7 antagonist | TAAR1 antag | TAAR1 agonist | OX1R antag-1 | OX1R antag-2 | TAAR1 ag confirm | Ga16 ag counter | TAAR1 desens | Ga16 nonsel ant
Cc1ccc2c(c1)c(C1=c3ccccc3=NC1=O)c(O)n2C | 8 | 10 | 25 | 63* | -7 | 22 | 39* | 16* | 31 | 25*
COC(=O)C1=C(C)N(Cc2cccc(C(F)(F)F)c2)C(=NCC2CC2)NC1c1cccc(C(F)(F)F)c1 (stereo not drawn) | x | x | 56* | 50* | x | x | 53* | 26* | 54* | 44*
COc1ccc(S(=O)(=O)N(C(=O)C(C)C)c2ccc3oc(=O)sc3c2)cc1 | 16 | 11 | 0 | 2 | 3 | -8 | x | x | x | x
Clc1ccc(CSc2ncnc3c2ncn3C2CCCCO2)cc1 (stereo not drawn) | x | x | 37 | 64* | x | x | 15 | 11 | 10 | 14
Cc1ccc(C(=O)OCC(=O)NCc2ccc(F)cc2)o1 | -8 | x | -3 | 4 | -10 | 8 | x | x | x | x
Cc1nn(-c2ccccc2)c(C)c1/C=N/n1c(-c2ccncc2)n[nH]c1=S | -18 | -13 | -6 | 47* | -24 | 17 | 93* | 18* | 24 | -5
O=C(NCCNC(=O)c1ccc(-c2ccc(Cl)c(Cl)c2)o1)c1cnccn1 | -16 | -1 | 82* | 63* | -12 | 20 | 57* | 40* | 72* | 51*
O=C(NC(=S)NNC(=O)[C@H]1C[C@@H]1c1ccccc1)c1cccc(F)c1 | -21 | -15 | -5 | 77* | -7 | 12 | 74* | 83* | 33 | 30*
COC(=O)[C@]12C[C@H](CC(=O)NCc3cccc4ccccc34)C(=O)N(CCc3ccc(OC)c(OC)c3)C1=C[C@H](C(C)(C)C)O[C@@H]2C | x | x | -14 | 3 | x | x | x | x | x | x
CCc1nc2ccc(C(=O)N3CCN(C(C)=O)CC3)cn2c1N(C)C(=O)c1cccc(OC)c1 | x | x | -17 | 3 | x | x | x | x | x | x
Cc1c(C=NNc2ccccc2)[nH]c(=O)[nH]c1=O | x | x | 2 | 58* | x | x | 72* | 3 | 36 | 11
NC(=O)c1cccc(Nc2nc(C(N)C3CCCCC3)cs2)n1 (stereo not drawn) | x | x | -2 | 1 | x | x | x | x | x | x
O=C(O)CNS(=O)(=O)c1ccc2c(c1)C(=O)c1cc(S(=O)(=O)NCC(=O)O)ccc1-2 | x | -26 | -29 | 4 | x | x | x | x | x | x
O=C(Nc1ccc(OC(F)F)cc1)c1cc(S(=O)(=O)N2CCCCC2)ccc1N1CCOCC1 | -17 | x | -16 | 9 | -18 | 3 | x | x | x | x
O=C(N[C@@H](Cc1cccnc1)C(=O)N1CCC[C@H]1C(=O)NC1CCCC1)C1CC1 | x | x | 3 | 3 | x | x | x | x | x | x
CC(C)c1c(C(=O)N/N=C/c2cccs2)nnn1-c1nonc1N | -10 | -15 | 17 | 90* | -30 | 6 | 108* | 72* | 24 | 12
O=C(N[C@H](C(=O)N1CCC[C@H]1C(=O)NCCc1ccccc1Cl)c1ccccc1)c1ccco1 | x | x | -13 | 41* | x | x | 57* | 1 | 60* | 12
COc1ccc(-c2csc(NC(=O)c3cc(C)on3)c2C#N)cc1OC | -13 | -19 | 29 | 46* | -4 | 15 | 14 | 7 | 13 | 17
Cc1ccccc1C(=O)N1CCN(c2ccccn2)CC1 | -8 | -8 | -8 | 6 | -8 | 14 | x | x | x | x
O=C(Nc1nnc([C@@H]2O[C@H](CO)[C@@H](O)[C@H]2O)s1)Nc1ccccc1C(F)(F)F | x | x | 1 | 3 | x | x | x | x | x | x
CCCc1c(-c2cccc(F)c2)ncn1CCc1ccccc1OC | x | x | 13 | 19 | x | x | x | x | x | x
CCCCCN=C(C)c1c(O)c2ccccc2oc1=O | -3 | 8 | 16 | 58* | -15 | 35 | 58* | 2 | 12 | 2
COC(=O)C1=C(C)N(Cc2cccc(C(F)(F)F)c2)C(=NCc2ccc3c(c2)OCO3)NC1c1ccc(F)cc1 (stereo not drawn) | x | x | 50* | 48* | x | x | 35 | 15* | 44 | 36*
Cc1cccc(C(=O)NC(=S)NNC(=O)COc2ccc(Cl)cc2)c1 | x | 1 | 53* | 99* | x | x | 104* | 84* | 76* | 53*
CN(Cc1nc2ccccc2c(=O)[nH]1)C(=O)COc1ccccc1Cc1ccccc1 | -25 | x | 7 | 8 | -16 | 8 | x | x | x | x
SMILES | CHO parental Ca | GPR7 antagonist | TAAR1 antag | TAAR1 agonist | OX1R antag-1 | OX1R antag-2 | TAAR1 ag confirm | Ga16 ag counter | TAAR1 desens | Ga16 nonsel ant
O=C(CCN1C(=O)CSc2ccccc21)Nc1cccc(C(F)(F)F)c1 | -26 | x | 28 | 6 | -10 | 12 | x | x | x | x
O=C(O)C1C2C=CC(O2)C1C(=O)NC1CCCc2ccccc21 (stereo not drawn) | 4 | 11 | -16 | 55* | -13 | 16 | 49* | 2 | 6 | 9
Cc1cccc(Nc2nc(NCc3ccco3)c3ccccc3n2)c1 | 74* | 13 | 31 | 70* | 44 | 19 | 50* | 4 | 48 | 28*
N=C1N(/N=C/c2ccccc2)C(=Nc2ccccc2)C(=S)N1c1ccccc1 | -3 | -10 | 12 | 46* | -23 | 6 | 4 | -1 | 26 | 14
O=C(Nc1ccccc1)Nc1nnc([C@H]2C[C@H](O)[C@@H](CO)O2)s1 | x | x | 1 | 44* | x | x | 57* | 1 | 43 | 11
C=CCNC(=O)CN1CCC(c2nc3ccccc3[nH]2)CC1 | -12 | 0 | -26 | 2 | -13 | 7 | x | x | x | x
O=C(COC(=O)Cn1cc(C(F)(F)F)ccc1=O)Nc1ccc(Br)cc1F | x | x | -30 | 1 | x | x | x | x | x | x
COc1ccc(CN2C(=O)C(CC(=O)NCCc3ccccn3)CC(C(=O)N3CCCCCC3)=C2C)cc1 (stereo not drawn) | x | x | -16 | 31 | x | x | x | x | x | x
O=C(Cn1nnc(N2CCCCC2)n1)NN=Cc1ccccc1O | x | x | -12 | 49* | x | x | 64* | 2 | 11 | 1
COc1ccc(C)cc1NC(=O)Cn1c(=O)oc2ccccc21 | -1 | 0 | -4 | 0 | -5 | -13 | x | x | x | x
CCOC(=O)C1=CCN(S(=O)(=O)c2ccccc2C)C1c1ccc(Cl)cc1 (stereo not drawn) | x | x | 45 | 6 | x | x | x | x | x | x
